In ChEMBL document CHEMBL4371073, “Improvement of Aqueous Solubility of Lapatinib-Derived Analogues: Identification of a Quinolinimine Lead for Human African Trypanosomiasis Drug Development” (J Med Chem, 2019):

test: Intrinsic clearance in human liver microsomes by LC-MS/MS analysis; type: ADME, Microsome; settings: liver microsomes, read-out: CLH
In short: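 Human liver microsomes were incubated with compound and samples analyzed by LC/MS/MS. Clint is expressed as μL/min/mg.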

Structure (SMILES) | microsomal CLint
CN1CCN(c2ncc(-c3ccc4c(Nc5cnccn5)ccnc4c3)cn2)CC1 | 180 µL/min/mg
CN(CCNc1ncc(-c2ccc3c(Nc4cnccn4)ccnc3c2)cn1)C(=O)OC(C)(C)C | > 300 µL/min/mg

same assay, conditions: microsomes

Microsomal intrinsic clearance | Structure (SMILES)
> 300 µL/min/mg | CCN1CCN(c2ncc(-c3ccc4c(Nc5cnccn5)ccnc4c3)cn2)CC1
220 µL/min/mg | COC(=O)[C@@H]1CCCN1c1ncc(-c2ccc3c(Nc4cnccn4)ccnc3c2)cn1
72 µL/min/mg | Cc1cncc(Nc2ccnc3cc(-c4cnc(N5CCCN(C)CC5)nc4)ccc23)n1
86 µL/min/mg | NCCNc1ncc(-c2ccc3c(Nc4cnccn4)ccnc3c2)cn1
170 µL/min/mg | CN1CCN(c2ncc(-c3ccc4c(NCC5CCOCC5)ccnc4c3)cn2)CC1
200 µL/min/mg | CCN1CCCN(c2ncc(-c3ccc4c(Nc5cnccn5)ccnc4c3)cn2)CC1
38 µL/min/mg | CCn1cc/c(=N\c2cnccn2)c2ccc(-c3cnc(N4CCCN(C)CC4)nc3)cc21
30 µL/min/mg | c1cnc(Nc2ccnc3cc(-c4cnc(N5CCNCC5)nc4)ccc23)cn1
37 µL/min/mg | CN1C[C@@H]2C[C@H]1CN2c1ncc(-c2ccc3c(Nc4cnccn4)ccnc3c2)cn1
45 µL/min/mg | CN(C)CCN(C)c1ncc(-c2ccc3c(Nc4cnccn4)ccnc3c2)cn1
100 µL/min/mg | Cc1cnc(Nc2ccnc3cc(-c4cnc(N5CCCN(C)CC5)nc4)ccc23)cn1
94 µL/min/mg | CN1CCN(c2ncc(-c3ccc4c(NC5CCOCC5)ccnc4c3)cn2)CC1
43 µL/min/mg | CN1CC2(CCN(c3ncc(-c4ccc5c(Nc6cnccn6)ccnc5c4)cn3)C2)C1
46 µL/min/mg | CN1CCN(c2ncc(Nc3ccc4c(Nc5cnccn5)ccnc4c3)cn2)CC1
53 µL/min/mg | O=C(O)CN1CCN(c2ncc(-c3ccc4c(Nc5cnccn5)ccnc4c3)cn2)CC1
> 300 µL/min/mg | CC(C)(C)OC(=O)NCCNc1ncc(-c2ccc3c(Nc4cnccn4)ccnc3c2)cn1
< 3 µL/min/mg | O=C(O)[C@@H]1CCCN1c1ncc(-c2ccc3c(Nc4cnccn4)ccnc3c2)cn1
61 µL/min/mg | CN1CCN(c2ccc(-c3ccc4c(Nc5cnccn5)ccnc4c3)cc2)CC1
300 µL/min/mg | CCCN1CCCN(c2ncc(-c3ccc4c(Nc5cnccn5)ccnc4c3)cn2)CC1
79 µL/min/mg | Cc1nccnc1Nc1ccnc2cc(-c3cnc(N4CCCN(C)CC4)nc3)ccc12
> 300 µL/min/mg | c1cnc(Nc2ccnc3cc(-c4cnc(N5CCCCCC5)nc4)ccc23)cn1
77 µL/min/mg | CN1CCCN(c2ncc(-c3ccc4c(Nc5cnccn5)ccnc4c3)cn2)CC1
24 µL/min/mg | COc1ccc(NC(=O)c2ccc(-c3cnc(N4CCCN(C)CC4)nc3)cc2O)cc1Cl
300 µL/min/mg | CN1CCN(c2ncc(-c3ccc4c(NC5CCCCC5)ccnc4c3)cn2)CC1
77 µL/min/mg | CN1CCC2(CCN(c3ncc(-c4ccc5c(Nc6cnccn6)ccnc5c4)cn3)C2)C1 (stereo not drawn)
51 µL/min/mg | CCCn1cc/c(=N\c2cnccn2)c2ccc(-c3cnc(N4CCCN(C)CC4)nc3)cc21
41 µL/min/mg | CN1C[C@H]2C[C@@H]1CN2c1ncc(-c2ccc3c(Nc4cnccn4)ccnc3c2)cn1
170 µL/min/mg | CN1CCCN(c2ncc(-c3ccc4c(N(C)c5cnccn5)ccnc4c3)cn2)CC1
160 µL/min/mg | CN1CCN(c2ncc(-c3ccc4c(N[C@@H]5CCCC[C@H]5O)ccnc4c3)cn2)CC1

Structure (SMILES) | Microsomal intrinsic clearance
CN1CCN(c2ncc(-c3ccc4c(Nc5cnccn5)ccnc4c3)cn2)CC1.Cl | 160 µL/min/mg
CN1CCN(c2ncc(-c3ccc4c(Nc5cnccn5)ccnc4c3)cn2)CC1.CS(=O)(=O)O | 170 µL/min/mg
CN1CCN(c2ncc(-c3ccc4c(Nc5cnccn5)ccnc4c3)cn2)CC1.O=C(O)CC(O)(CC(=O)O)C(=O)O | 190 µL/min/mg

test: Chemical stability in 0.01 N HCl solution at 2 mg up to 16 hrs by LC-MS analysis; type: physicochemical; settings: not given

Structure (SMILES) | Stability
CN1CCCN(c2ncc(-c3ccc4/c(=N/c5cnccn5)ccn(C)c4c3)cn2)CC1 | Stable

test: Chemical stability in 0.01 N NaOH solution at 2 mg up to 16 hrs by LC-MS analysis; type: physicochemical; settings: not given

Structure (SMILES) | Stability
CN1CCCN(c2ncc(-c3ccc4/c(=N/c5cnccn5)ccn(C)c4c3)cn2)CC1 | Stable

test: Stability in presence of GSH at 2.3 mg up to 24 hrs by LC-MS analysis; type: physicochemical; settings: not given

Structure (SMILES) | Stability
CN1CCCN(c2ncc(-c3ccc4/c(=N/c5cnccn5)ccn(C)c4c3)cn2)CC1 | Stable

test: Stability in presence of sodium cyanide at 2.3 mg up to 24 hrs by LC-MS analysis; type: physicochemical; settings: not given

Structure (SMILES) | Stability
CN1CCCN(c2ncc(-c3ccc4/c(=N/c5cnccn5)ccn(C)c4c3)cn2)CC1 | Stable
